What all share (format): functional
Experiment [1] has as its system Mycobacterium tuberculosis. Nature of the experiment: Antitubercular activity against linezolid resistant Mycobacterium tuberculosis assessed as inhibition of bacterial growth incubated for 7 days by MABA. The following applies: 168 h, time 7 day. On the technique in general: Alamar Blue is a resazurin reagent that responds to reducing activity.
In experiment [2] the test system is Mycobacterium tuberculosis. In words: Antitubercular activity against INH, SM, RFP, EMB, RBT, PAS, OLFX-resistant Mycobacterium tuberculosis 13946 assessed as bacterial growth inhibition incubated for 7 days by MABA. The following applies: Mycobacterium tuberculosis, 13946, 168 h; time 7 day. The method in brief:
(§1)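 Microplate alamar blue assay. H37Rv or clinical isolates were grown to late log phase in 7H9 broth with glycerol, Tween 80 and ADC, then 2 × 10⁵ CFU added to two-fold dilutions. Final range 32–0.5 μg/mL, lowered to 2–0.016 μg/mL for active compounds. 37 °C, 7 days, then alamar blue 16 h. Fluorescence 530/590 nm. MIC is the lowest concentration giving ≥90% reduction; INH and RFP were controls.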

Experiment [3] deals with Mycobacterium tuberculosis. In words: Antitubercular activity against INH, SM, RFP, EMB, PAS, Prothionamide 1321, Capreomycin-resistant Mycobacterium tuberculosis 14862 assessed as bacterial growth inhibition incubated for 7 days by MABA. The conditions noted are these: Mycobacterium tuberculosis, 14862, 168 h; time 7 day. The method in brief:
as §1

≈ marks a conversion by molar mass, not a printed value. A value given as a limit tells only on which side of the number the result lay.

For orientation: MIC means the least concentration at which growth counts as inhibited. In the case of `CC(=O)NC[C@@H]1OC(=O)N2Cc3cc(-c4ccc(-c5nnn(C)n5)nc4)c(F)cc3O[C@@H]12`, the values for the MIC in experiment [1], in experiment [2] and in experiment [3] were 2.32 µg/mL (≈ 5.28 µM), 0.39 µg/mL (≈ 0.888 µM) and 0.85 µg/mL (≈ 1.93 µM), respectively.

Turning to `CC(=O)NC[C@@H]1OC(=O)N2Cc3cc(-c4ccc(C#N)nc4)c(F)cc3O[C@@H]12`, the results for the MIC in experiment [1], in experiment [2] and in experiment [3] were 3.63 µg/mL (≈ 9.49 µM), 0.48 µg/mL (≈ 1.26 µM) and 0.82 µg/mL (≈ 2.14 µM), respectively.

With `NNC(=O)c1ccncc1` [ISONIAZID], the minimum inhibitory concentration (MIC) is 2.38 µg/mL (≈ 17.4 µM) in experiment [2] and greater than 10 µg/mL in experiment [3].

In the case of `CC(=O)NC[C@H]1CN(c2ccc(N3CCOCC3)c(F)c2)C(=O)O1` [LINEZOLID], the MIC in experiment [1] turned out to be 14.5 µg/mL (≈ 43.1 µM).

For the compound `CO[C@H]1/C=C/O[C@@]2(C)Oc3c(C)c(O)c4c(O)c(c(/C=N/N5CCN(C)CC5)c(O)c4c3C2=O)NC(=O)/C(C)=C\C=C\[C@H](C)[C@H](O)[C@@H](C)[C@@H](O)[C@@H](C)[C@H](OC(C)=O)[C@@H]1C` [RIFAMPIN], the MIC in experiment [2] and in experiment [3] was greater than 10 µg/mL throughout.

These data come from ChEMBL document CHEMBL4837188, “Identification of Novel Tricyclic Benzo[1,3]oxazinyloxazolidinones as Potent Antibacterial Agents with Excellent Pharmacokinetic Profiles against Drug-Resistant Pathogens” (J Med Chem, 2021).
